Measurements from different studies.
Compare with care: the assays were run in different laboratories.
Observed: metabolic stability

SMILES	system	conditions	half-life
O=C(c1ccc(F)cc1)C1CCN(CCn2c(=O)[nH]c3ccccc3c2=O)CC1	rat, liver microsomes	–	17.8 min
CC(=O)c1c(C)c2cnc(Nc3ccc(N4CCNCC4)cn3)nc2n(C2CCCC2)c1=O	rat, liver microsomes	1 µM, pH 7.4	90.4 min
CCN(CC)CCNC(=O)c1c(C)[nH]c(/C=C2\C(=O)Nc3ccc(F)cc32)c1C	rat, liver microsomes	1 µM	77 min
O=C1CC[C@H](N2Cc3cc(N4CCN(CC5CCN(c6ccc([C@@H]7c8ccc(O)cc8CC[C@@H]7c7ccccc7)cc6)CC5)CC4)ccc3C2=O)C(=O)N1	Sprague-Dawley rat, hepatocytes	1 µM	83 min
O=c1ccc2ccc(O)cc2o1	rat, liver microsomes	–	2.42 min
CCOc1ccc2ccc(=O)oc2c1	male Sprague-Dawley rat, hepatocytes	1 µM	13.1 min
O=c1ccc2ccc(O)cc2o1	Sprague-Dawley rat, hepatocytes	1 µM	11.4 min
CN(C)C(=O)c1cc2cnc(Nc3ccc(N4CCNCC4)cn3)nc2n1C1CCCC1	rat, liver microsomes	1 µM, pH 7.4	49.8 min
